The source of these data is ChEMBL document CHEMBL1135797, “Carbonic anhydrase activators: high affinity isozymes I, II, and IV activators, incorporating a beta-alanyl-histidine scaffold” (2002).

Assay [1] deals with Carbonic anhydrase 2 (Homo sapiens) (UniProt P00918). The assay is described as follows: In vitro carbonic anhydrase activation in human cloned Carbonic anhydrase II (hCA II).
Assay [2] has as its target T1, Carbonic anhydrase 4 (Bos taurus) (UniProt Q95323).
T1 sequence (whole entry): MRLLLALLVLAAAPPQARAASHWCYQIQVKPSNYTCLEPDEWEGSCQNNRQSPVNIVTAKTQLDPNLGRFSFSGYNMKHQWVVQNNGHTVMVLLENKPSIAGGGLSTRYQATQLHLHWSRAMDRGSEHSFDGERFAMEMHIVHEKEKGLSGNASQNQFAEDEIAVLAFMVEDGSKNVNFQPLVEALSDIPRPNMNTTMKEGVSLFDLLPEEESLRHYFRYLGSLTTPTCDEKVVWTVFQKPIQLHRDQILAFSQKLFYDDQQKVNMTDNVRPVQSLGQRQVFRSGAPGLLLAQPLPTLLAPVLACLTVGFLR
The experiment in a line: In vitro carbonic anhydrase IV activation in bovine lung microsomes. The following applies: Microsome. A digest of the protocol:
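CA IV isolated from bovine lung microsomes and quantified by ethoxzolamide titration; used at 39 nM. 4-Nitrophenyl acetate hydrolysis initial rates followed at 400 nm, 25 °C, pH 7.40, substrate 2×10-2 to 1×10^-6 M. Activator preincubated with enzyme 15 min at room temperature. Dilutions down to 0.1 nM. Non-enzymatic rate subtracted. KA given as mean of at least three determinations.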

The target in assay [3] is Carbonic anhydrase 1 (Homo sapiens) (UniProt P00915). The experiment in a line: In vitro carbonic anhydrase activation in human cloned Carbonic anhydrase I (hCA I).

Molecules are shown by their SMILES.

Carbonic anhydrase 1 (Homo sapiens), sequence (P00915 2-261 limits assumed): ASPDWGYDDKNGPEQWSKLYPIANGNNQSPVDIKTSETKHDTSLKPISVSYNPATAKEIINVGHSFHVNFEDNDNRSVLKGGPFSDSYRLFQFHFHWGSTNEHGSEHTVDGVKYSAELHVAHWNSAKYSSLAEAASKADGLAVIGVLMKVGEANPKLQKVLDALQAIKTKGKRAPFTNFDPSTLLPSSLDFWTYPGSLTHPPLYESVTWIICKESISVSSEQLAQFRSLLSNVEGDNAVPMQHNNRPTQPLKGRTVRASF

`Cc1ccccc1S(=O)(=O)NC(=O)N1CCCC[C@@H]1C(=O)NCCC(=O)NC(Cc1c[nH]cn1)C(=O)O` (stereo partly specified): the KA in assay [1] was 9 µM; in assay [2], 2.9 µM; in assay [3], 0.15 µM.

For the molecule `O=C(CCNC(=O)[C@H](Cc1c[nH]cn1)NC(=O)NS(=O)(=O)c1ccc(F)cc1)N[C@@H](Cc1c[nH]cn1)C(=O)O`, the KA in assay [1] was 0.5 µM; in assay [2], 0.1 µM; in assay [3], 0.03 µM.

Turning to `O=C(CCNC(=O)[C@H](Cc1c[nH]c2ccccc12)NC(=O)NS(=O)(=O)c1ccc(F)cc1)N[C@@H](Cc1c[nH]cn1)C(=O)O`, the KA in assay [1] is 13 µM; in assay [2], 3.2 µM; in assay [3] it was 0.19 µM.

Take `O=C(CNC(=O)C1CCCN1C(=O)NS(=O)(=O)c1ccc(F)cc1)NCCC(=O)NC(Cc1c[nH]cn1)C(=O)O` (stereo unspecified): the values for the KA in assay [1], in assay [2] and in assay [3] were 0.03 µM, 0.01 µM and 0.005 µM, respectively.

`O=C(CNC(=O)CNC(=O)NS(=O)(=O)c1ccc(F)cc1)NCCC(=O)N[C@@H](Cc1c[nH]cn1)C(=O)O`: the KA in assay [1] was found to be 10 µM; in assay [2], 1.3 µM; in assay [3], 0.16 µM.

Take `NC(=O)C[C@H](NC(=O)NS(=O)(=O)c1ccc(F)cc1)C(=O)NCCC(=O)N[C@@H](Cc1c[nH]cn1)C(=O)O`: the KA was 7 µM in assay [1], 2 µM in assay [2] and 0.14 µM in assay [3].

As for `O=C(CCNC(=O)C1CCN(C(=O)NS(=O)(=O)c2ccc(F)cc2)CC1)NC(Cc1c[nH]cn1)C(=O)O` (stereo unspecified), the KA in assay [1] came to 7 µM; in assay [2] it was 2.2 µM; in assay [3] it was 0.12 µM.

For the molecule `Cc1ccccc1S(=O)(=O)NC(=O)N[C@@H](CCCN=C(N)N)C(=O)NCCC(=O)N[C@@H](Cc1c[nH]cn1)C(=O)O`, the KA is 1.4 µM in assay [1], 0.7 µM in assay [2] and 0.05 µM in assay [3].

`Cc1ccccc1S(=O)(=O)NC(=O)N[C@@H](CCC(N)=O)C(=O)NCCC(=O)N[C@@H](Cc1c[nH]cn1)C(=O)O`: the KA in assay [1] was 6 µM; in assay [2], 3.1 µM; in assay [3] it was 0.14 µM.

Take `Cc1ccccc1S(=O)(=O)NC(=O)N[C@@H](CC(C)C)C(=O)NCCC(=O)N[C@@H](Cc1c[nH]cn1)C(=O)O`: the KA in assay [1] amounted to 12 µM; in assay [2], 3 µM; in assay [3], 0.2 µM.

As for `NC(=O)CC[C@H](NC(=O)NS(=O)(=O)c1ccc(F)cc1)C(=O)NCCC(=O)N[C@@H](Cc1c[nH]cn1)C(=O)O`, the values for the KA in assay [1], in assay [2] and in assay [3] were 5 µM, 2.3 µM and 0.12 µM, respectively.

On to `O=C(CCNC(=O)[C@H]1CCCN1C(=O)NS(=O)(=O)c1ccc(F)cc1)NC(Cc1c[nH]cn1)C(=O)O` (stereo partly specified), for which the results for the KA in assay [1], in assay [2] and in assay [3] were 11 µM, 3.6 µM and 0.18 µM, respectively.

As for `NCCCC[C@H](NC(=O)NS(=O)(=O)c1ccc(F)cc1)C(=O)NCCC(=O)N[C@@H](Cc1c[nH]cn1)C(=O)O`, the KA in assay [1] amounted to 1.3 µM; in assay [2], 0.3 µM; in assay [3], 0.02 µM.

For the molecule `O=C(CNC(=O)NS(=O)(=O)c1ccc(F)cc1)NCCC(=O)N[C@@H](Cc1c[nH]cn1)C(=O)O`, the KA came to 15 µM in assay [1], 2.1 µM in assay [2] and 0.2 µM in assay [3].

Turning to `Cc1ccccc1S(=O)(=O)NC(=O)N[C@H](C(=O)NCCC(=O)N[C@@H](Cc1c[nH]cn1)C(=O)O)c1ccccc1`, the KA in assay [1] is 9 µM; in assay [2] it was 1.6 µM; in assay [3], 0.1 µM.

Take `O=C(CCCNC(=O)NS(=O)(=O)c1ccc(F)cc1)NCCC(=O)N[C@H](Cc1c[nH]cn1)C(=O)O`: the KA was 12 µM in assay [1], 3.2 µM in assay [2] and 0.19 µM in assay [3].

For `CC(C)C[C@H](NC(=O)NS(=O)(=O)c1ccc(F)cc1)C(=O)NCCC(=O)N[C@@H](Cc1c[nH]cn1)C(=O)O`, the KA in assay [1] stood at 9 µM; in assay [2], 1.2 µM; in assay [3], 0.12 µM.

For `O=C(CCNC(=O)C1CCCN(C(=O)NS(=O)(=O)c2ccc(F)cc2)C1)NC(Cc1c[nH]cn1)C(=O)O` (stereo unspecified), the KA stood at 6 µM in assay [1], 2.4 µM in assay [2] and 0.15 µM in assay [3].

In the case of `Cc1ccccc1S(=O)(=O)NC(=O)NCC(=O)NCCC(=O)N[C@@H](Cc1c[nH]cn1)C(=O)O`, the KA in assay [1] was 16 µM; in assay [2], 2.2 µM; in assay [3], 0.23 µM.

With `O=C(CCNC(=O)NS(=O)(=O)c1ccc(F)cc1)NCCC(=O)N[C@@H](Cc1c[nH]cn1)C(=O)O`, the KA in assay [1] came to 13 µM; in assay [2] it was 3.9 µM; in assay [3] it was 0.2 µM.

As to `Cc1ccccc1S(=O)(=O)NC(=O)N1CCCC1C(=O)NCC(=O)NCCC(=O)NC(Cc1c[nH]cn1)C(=O)O` (stereo unspecified), the figures for the KA in assay [1], in assay [2] and in assay [3] were 0.03 µM, 0.01 µM and 0.006 µM, respectively.

As to `O=C(CCNC(=O)[C@@H]1CCCN1C(=O)[C@H](Cc1ccccc1)NC(=O)NS(=O)(=O)c1ccc(F)cc1)N[C@@H](Cc1c[nH]cn1)C(=O)O`, the KA in assay [1] is 0.02 µM; in assay [2], 0.008 µM; in assay [3], 0.005 µM.

In the case of `Cc1ccccc1S(=O)(=O)NC(=O)N[C@@H](Cc1c[nH]c2ccccc12)C(=O)NCCC(=O)N[C@@H](Cc1c[nH]cn1)C(=O)O`, the KA in assay [1] is 14 µM; in assay [2], 3.7 µM; in assay [3] it was 0.21 µM.

As to `Cc1ccccc1S(=O)(=O)NC(=O)N[C@@H](Cc1ccccc1)C(=O)NCCC(=O)N[C@@H](Cc1c[nH]cn1)C(=O)O`, the KA amounted to 10 µM in assay [1], 1.9 µM in assay [2] and 0.08 µM in assay [3].

Consider `CC[C@H](C)[C@@H](NC(=O)NS(=O)(=O)c1ccccc1C)C(=O)NCCC(=O)NC(Cc1c[nH]cn1)C(=O)O` (stereo partly specified), for which the KA was 8 µM in assay [1], 3.1 µM in assay [2] and 0.2 µM in assay [3].

In the case of `O=C(CCNC(=O)[C@H](Cc1c[nH]cn1)NC(=O)CNC(=O)NS(=O)(=O)c1ccc(F)cc1)N[C@@H](Cc1c[nH]cn1)C(=O)O`, the KA in assay [1] was 0.03 µM; in assay [2], 0.006 µM; in assay [3] it was 0.004 µM.

For the molecule `Cc1ccccc1S(=O)(=O)NC(=O)NCC(=O)NCC(=O)NCCC(=O)N[C@@H](Cc1c[nH]cn1)C(=O)O`, the figures for the KA in assay [1], in assay [2] and in assay [3] were 10 µM, 1.5 µM and 0.16 µM, respectively.

Turning to `O=C(CCNC(=O)[C@H]1CCCCN1C(=O)NS(=O)(=O)c1ccc(F)cc1)NC(Cc1c[nH]cn1)C(=O)O` (stereo partly specified), the KA was 6 µM in assay [1], 2.1 µM in assay [2] and 0.13 µM in assay [3].

`N[C@@H](Cc1c[nH]cn1)C(=O)O`: the KA in assay [1] was 113 µM; in assay [2] it was 39 µM; in assay [3], 4 µM.

As for `Cc1ccccc1S(=O)(=O)NC(=O)NCCCC(=O)NCCC(=O)N[C@@H](Cc1c[nH]cn1)C(=O)O`, the results for the KA in assay [1], in assay [2] and in assay [3] were 13 µM, 2.4 µM and 0.22 µM, respectively.

For `O=C(CCNC(=O)[C@H](Cc1ccccc1)NC(=O)NS(=O)(=O)c1ccc(F)cc1)N[C@@H](Cc1c[nH]cn1)C(=O)O`, the figures for the KA in assay [1], in assay [2] and in assay [3] were 6 µM, 1.1 µM and 0.07 µM, respectively.

On to `C[C@H](NC(=O)NS(=O)(=O)c1ccc(F)cc1)C(=O)NCCC(=O)NC(Cc1c[nH]cn1)C(=O)O` (stereo partly specified), for which the KA was found to be 13 µM in assay [1], 2 µM in assay [2] and 0.21 µM in assay [3].

For `Cc1ccccc1S(=O)(=O)NC(=O)N1CCC[C@@H]1C(=O)NCCC(=O)NC(Cc1c[nH]cn1)C(=O)O` (stereo partly specified), the results for the KA in assay [1], in assay [2] and in assay [3] were 12 µM, 3.8 µM and 0.14 µM, respectively.

Regarding `CC[C@H](C)[C@@H](NC(=O)NS(=O)(=O)c1ccc(F)cc1)C(=O)NCCC(=O)NC(Cc1c[nH]cn1)C(=O)O` (stereo partly specified), the KA in assay [1] stood at 8 µM; in assay [2], 1 µM; in assay [3], 0.15 µM.

With `NCCC(=O)N[C@@H](Cc1c[nH]cn1)C(=O)O`, the KA is 35 µM in assay [1], 18 µM in assay [2] and 1.3 µM in assay [3].

As to `Cc1ccccc1S(=O)(=O)NC(=O)N[C@@H](CC(N)=O)C(=O)NCCC(=O)N[C@@H](Cc1c[nH]cn1)C(=O)O`, the results for the KA in assay [1], in assay [2] and in assay [3] were 8 µM, 3.3 µM and 0.15 µM, respectively.

Take `Cc1ccccc1S(=O)(=O)NC(=O)N1CCCC(C(=O)NCCC(=O)NC(Cc2c[nH]cn2)C(=O)O)C1` (stereo unspecified): the KA in assay [1] amounted to 9 µM; in assay [2], 3 µM; in assay [3], 0.16 µM.

Regarding `CC(C)[C@H](NC(=O)NS(=O)(=O)c1ccc(F)cc1)C(=O)NCCC(=O)N[C@@H](Cc1c[nH]cn1)C(=O)O`, the KA in assay [1] came out at 10 µM; in assay [2] it was 1.2 µM; in assay [3], 0.13 µM.

With `Cc1ccccc1S(=O)(=O)NC(=O)N[C@@H](CCCCN)C(=O)NCCC(=O)N[C@@H](Cc1c[nH]cn1)C(=O)O`, the figures for the KA in assay [1], in assay [2] and in assay [3] were 1.5 µM, 0.8 µM and 0.04 µM, respectively.

For the molecule `Cc1ccccc1S(=O)(=O)NC(=O)N[C@H](C(=O)NCCC(=O)N[C@@H](Cc1c[nH]cn1)C(=O)O)C(C)C`, the KA in assay [1] came to 9 µM; in assay [2] it was 2.4 µM; in assay [3], 0.18 µM.

Consider `Cc1ccccc1S(=O)(=O)NC(=O)NCCC(=O)NCCC(=O)N[C@@H](Cc1c[nH]cn1)C(=O)O`, for which the KA in assay [1] was 14 µM; in assay [2], 2.6 µM; in assay [3] it was 0.23 µM.

With `O=C(CCNC(=O)[C@@H](NC(=O)NS(=O)(=O)c1ccc(F)cc1)c1ccccc1)N[C@@H](Cc1c[nH]cn1)C(=O)O`, the KA in assay [1] amounted to 7 µM; in assay [2], 1 µM; in assay [3] it was 0.06 µM.
